Screening results as filed in PubChem BioAssay.
TCR CD3 inh – blocks the human TCR-CD3 interaction. 360,000 tested, 0.37% active. AID 651800. inhibition, % at 9.4 µM. TAMRA-labeled TCR probe fluorescence, biochemical; in the data active = inhibition above about 19%;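 also: recombinant mutant TCR 2C K166C tagged with TAMRA read by polarization; 0% = receptor in buffer alone and 100% = receptor with positive control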
PRMT1 inh – PRMT1 (human) inhibition, primary screen. recombinant PRMT1, activity-based probe fluorescence polarization. inhibition, % at 2.79 µM. 370,000 tested, 1.3% active;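 active = inhibition above about 21% made by adding two undisclosed values, limit read from the data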
SIAE inh – blocks human sialic acid acetylesterase; SIAE FP-Rh probe binding, fluorescence polarization; 370,000 tested, 0.69% active; Q9HAT2; inhibition, % at 9.66 µM;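 active = inhibition above a cutoff: mean of compounds within the control limits plus 3 SD of those, cut at about 17% in these data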;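 also: 0% = plate median of compound wells and 100% = probe without SIAE protein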
Target sequence (Q9HAT2 whole entry, looked up): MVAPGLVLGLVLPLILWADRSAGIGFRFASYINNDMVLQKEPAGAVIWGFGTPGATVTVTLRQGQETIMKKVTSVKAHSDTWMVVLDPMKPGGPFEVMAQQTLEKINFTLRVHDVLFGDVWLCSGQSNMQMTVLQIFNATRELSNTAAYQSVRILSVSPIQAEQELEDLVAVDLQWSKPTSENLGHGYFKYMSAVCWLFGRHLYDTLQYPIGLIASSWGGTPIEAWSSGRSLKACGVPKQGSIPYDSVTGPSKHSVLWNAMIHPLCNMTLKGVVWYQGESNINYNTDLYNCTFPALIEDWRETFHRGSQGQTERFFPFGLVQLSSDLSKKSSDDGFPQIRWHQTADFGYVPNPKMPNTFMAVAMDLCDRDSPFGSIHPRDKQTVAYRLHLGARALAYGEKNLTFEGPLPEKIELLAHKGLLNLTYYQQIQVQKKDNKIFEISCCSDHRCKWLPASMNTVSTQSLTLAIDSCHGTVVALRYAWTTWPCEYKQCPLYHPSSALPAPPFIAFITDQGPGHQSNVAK
mABHD4 FP – inhibits mouse alpha/beta hydrolase domain 4; Q8VD66; purified mABHD4, FP-Rh probe fluorescence polarization; inhibition, % at 8.92 µM; 370,000 tested, 0.54% active; AID 720543;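 active = inhibition exceeding the mean over every tested compound plus 3 SD, cut at about 30% in these data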;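 also: 0% = plate median of compound wells and 100% = S159A mutant with DMSO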
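assay system = mABHD4 protein | compound dosing = single nominal dose of 8.92 µM, 0.89% DMSO final | read-out basis = percent inhibition of probe binding, normalized to plate controls | schedule = Enzyme–compound pre-incubation 45 min, then probe 60 min, both 25 °C | detection = fluorescence polarization, excitation 525 nm, emission 598 nm, BODIPY TMR filters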
rCAG RNA binder – r(CAG) repeat RNA binding; TO-PRO-1 dye displacement fluorescence; 370,000 tested, 1.3% active; inhibition, % at 3 µM; AID 651821;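 active = inhibition above the plate cutoff, the mean of all test compounds on that plate plus 3 SD, cut at about 35% in these data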;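 also: 0% = DMSO alone and 100% = 100 µM mitoxantrone as full dye displacement; higher means more dye released from RNA so lower well fluorescence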
SIAE confirm – confirmation of human SIAE inhibitors. shares compounds with SIAE inh. 2,300 tested, 13% active. inhibition, % at 9.66 µM. SIAE FP-Rh activity-based probe, fluorescence polarization;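 active = mean inhibition of the replicates above the hit cutoff set in the primary screen, cut at about 17% in these data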;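 also: 0% = SIAE with DMSO and probe and 100% = probe without SIAE; inhibitors lower polarization as more probe stays unbound to SIAE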
Active calls of the source: *. Rows were chosen to be rich in hits. Some 3.3% of all compounds tested hit in one or more screens of this group.

How did N#Cc1cccc(NC(=O)CSc2ccc3c4c(cccc24)C(=O)c2ccccc2-3)c1 do in these assays?
TCR CD3 inh: 4.3; PRMT1 inh: 3.6; SIAE inh: 56.5*; mABHD4 FP: 8.1; rCAG RNA binder: -5.8; SIAE confirm: 48.5*

How did COC(=O)CSc1nc(-c2ccc(F)cc2)cc(C(F)(F)F)n1 do in these assays?
TCR CD3 inh: 10.0; PRMT1 inh: -2.3; SIAE inh: 27.7*; mABHD4 FP: 0.9; rCAG RNA binder: -1.1; SIAE confirm: 1.5

What do the screens show for `c1csc(C2=Nn3c(nnc3-c3ccncc3)SC2)c1`?
TCR CD3 inh: -9.5; PRMT1 inh: -5.0; SIAE inh: 18.8*; mABHD4 FP: 2.3; rCAG RNA binder: 3.8; SIAE confirm: -0.8

What do the screens show for `Cc1cccc(-c2cccc3c4c([nH]c23)[C@@H]2C[C@H](N(C)C(=O)OCc3ccccc3)[C@H]([C@H](C)O)CN2CC4)c1`?
PRMT1 inh: 2.3; SIAE inh: -2.6; mABHD4 FP: -1.2; rCAG RNA binder: 7.6

Results for O=C(O)c1cccc(S(=O)(=O)NCC(=O)N2CCN(c3ccccn3)CC2)c1 ?
PRMT1 inh: 2.1; SIAE inh: -0.1; mABHD4 FP: 11.2; rCAG RNA binder: 2.7

What do the screens show for `Cc1cc(S(=O)(=O)NC(=O)[C@H]2O[C@@H](n3cnc4c(N)ncnc43)[C@H](O)[C@@H]2O)ccc1Br`?
TCR CD3 inh: -1.0; PRMT1 inh: 1.6; SIAE inh: 47.1*; mABHD4 FP: 9.8; rCAG RNA binder: 2.8; SIAE confirm: 50.6*

Results for C=CC[C@@H]1NN2C(=O)[C@@H](CCc3ccccc3)[C@@H]3c4ccccc4C=NN3[C@@H]2c2ccccc21 ?
PRMT1 inh: -1.3; SIAE inh: -5.6; mABHD4 FP: 3.0; rCAG RNA binder: 6.7

Results for O=C(NNC(=O)c1ccc2c(=O)n3c(nc2c1)CCC3)c1ccc(F)cc1 ?
TCR CD3 inh: -1.3; PRMT1 inh: -2.8; SIAE inh: 22.9*; mABHD4 FP: 2.0; rCAG RNA binder: 0.9; SIAE confirm: 2.9

What do the screens show for `COC(=O)[C@@H]1C[C@@]2(c3ccccc3)c3ccccc3N(S(=O)(=O)c3ccccc3)[C@H]2N1C(=O)CNC1CCCCC1`?
PRMT1 inh: 0.6; SIAE inh: 3.5; mABHD4 FP: 11.3; rCAG RNA binder: 6.4

Results for CC(=O)c1nn(-c2ccc(Cl)cc2)c(=O)[nH]c1=O ?
TCR CD3 inh: 2.6; PRMT1 inh: -1.7; SIAE inh: -4.9; mABHD4 FP: -2.0; rCAG RNA binder: 5.0

Results for COc1ccccc1NC(=S)NNC(=O)c1ccccc1 ?
TCR CD3 inh: 6.5; PRMT1 inh: -2.1; SIAE inh: 7.9; mABHD4 FP: 6.5; rCAG RNA binder: 2.5

Results for Cc1cc[n+](-c2[nH]c(=O)sc2/C=N/N=C(\[O-])CCn2c3ccccc3c3ccccc32)cc1 ?
TCR CD3 inh: -5.3; PRMT1 inh: 4.7; SIAE inh: 24.3*; mABHD4 FP: 14.4; rCAG RNA binder: 21.0; SIAE confirm: 10.9

Results for O=C(O)/C=C/c1cn(Cc2ccccc2)nc1-c1ccccc1 ?
TCR CD3 inh: 1.8; PRMT1 inh: -1.6; SIAE inh: 18.7*; mABHD4 FP: -3.1; rCAG RNA binder: 0.5; SIAE confirm: 2.3

What do the screens show for `O=C(O)c1ccc(/C=C2\SC(=Nc3ccccc3)N(c3ccccc3)C2=O)cc1`?
TCR CD3 inh: 9.0; PRMT1 inh: 1.3; SIAE inh: -3.8; mABHD4 FP: -8.0; rCAG RNA binder: 12.7

What do the screens show for `CCCCCC(=O)Nc1ccc2oc(-c3cncc(Br)c3)nc2c1`?
TCR CD3 inh: 3.7; PRMT1 inh: 1.4; SIAE inh: 36.4*; mABHD4 FP: -2.3; rCAG RNA binder: 0.0; SIAE confirm: -4.6

How did Cc1noc(NS(=O)(=O)c2ccc(NC(=O)C(C)(C)C)cc2)c1C do in these assays?
TCR CD3 inh: -0.4; PRMT1 inh: -4.8; SIAE inh: 9.7; mABHD4 FP: 4.4; rCAG RNA binder: 2.4

How did O=C(O)c1cccc(CN2C(=O)c3ccccc3C2=O)c1 do in these assays?
TCR CD3 inh: -12.9; PRMT1 inh: -0.6; SIAE inh: -1.3; mABHD4 FP: -8.3; rCAG RNA binder: 4.1

How did CC1=CC2(C(Cc3ccccc3)N(CC3CC3)C(=NC(=O)c3ccccc3)N2C(=O)OCc2ccccc2)n2c(=O)n(-c3ccccc3)c(=O)n2C1 (stereo unspecified) do in these assays?
PRMT1 inh: 3.4; SIAE inh: 3.7; mABHD4 FP: 4.9; rCAG RNA binder: 14.5

What do the screens show for `COc1ccccc1NC(=S)NCCN1CCOCC1`?
TCR CD3 inh: -5.0; PRMT1 inh: -4.5; SIAE inh: 17.1*; mABHD4 FP: -2.2; rCAG RNA binder: 0.5; SIAE confirm: 3.1

What do the screens show for `O=C(CN1NS(=O)(=O)c2ccccc2C1=O)Nc1ccccc1OC(F)F`?
TCR CD3 inh: 5.7; PRMT1 inh: -1.2; SIAE inh: 18.8*; mABHD4 FP: 3.4; rCAG RNA binder: 2.7; SIAE confirm: 2.5

What do the screens show for `CC1Cc2nc(SCC(=O)NCC3CCCO3)n(-c3ccccc3)c(=O)c2S1` (stereo unspecified)?
TCR CD3 inh: -1.1; PRMT1 inh: 1.8; SIAE inh: -4.2; mABHD4 FP: -2.4; rCAG RNA binder: 0.7

Results for CC(=O)Nc1ccc(NC(=O)C(C)OC(=O)COc2ccc(Nc3ccccc3)cc2)cc1 (stereo unspecified) ?
TCR CD3 inh: -0.2; PRMT1 inh: 10.9; SIAE inh: 22.7*; mABHD4 FP: 7.8; rCAG RNA binder: 11.4; SIAE confirm: 8.1

Results for CCOC(=O)c1c(NC(=O)c2ccco2)sc2c1CCCC2 ?
TCR CD3 inh: 3.6; PRMT1 inh: 0.3; SIAE inh: -1.0; mABHD4 FP: -4.7; rCAG RNA binder: -2.4

Results for COc1ccc(NC(=O)Nc2cccs2)cn1 ?
TCR CD3 inh: 0.2; PRMT1 inh: 6.5; SIAE inh: 17.9*; mABHD4 FP: 10.1; rCAG RNA binder: 9.3; SIAE confirm: 4.9

What do the screens show for `CCOC(=O)c1c(C)[nH]c(C(=O)COC(=O)c2ccncc2)c1C`?
TCR CD3 inh: 2.0; PRMT1 inh: 0.7; SIAE inh: -0.9; mABHD4 FP: -3.0; rCAG RNA binder: 5.3

How did Cc1nc(NN)c2c3c(sc2n1)COC(C)(C)C3 do in these assays?
TCR CD3 inh: -2.7; PRMT1 inh: 0.6; SIAE inh: 26.6*; mABHD4 FP: 4.5; rCAG RNA binder: 2.1; SIAE confirm: 3.1

How did CN(c1cccnc1)c1ccc(NC(=O)Cc2cn(Cc3ccccc3)c3ccccc23)cc1Br do in these assays?
TCR CD3 inh: 1.9; PRMT1 inh: 3.1; SIAE inh: 20.6*; mABHD4 FP: 17.6; rCAG RNA binder: 9.0; SIAE confirm: 24.4*
